Test results reported in article PMC5472370 (ACS Omega, 2017).

Experiments:
mature BACE1 ectodomain [1] = target: T1, mature BACE1 ectodomain (Homo sapiens, UniProt P56817); test: SPR binding to immobilized WT BACE1
Procedure, shortened: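 Mature ectodomain and a neutravidin reference were amine-coupled on CM7 chips; runs at 25 °C. Running buffers: HBS-N pH 7.4, or 10 mM NaOAc pH 4.5 with 150 mM NaCl; both with 0.05% Tween 20 and 5% DMSO. Injections 30 s at 30 µL/min, with DMSO correction over 2.5–6.5%. Screened at 0.25 mM in duplicate (forward and reverse order) against BACE1, neutravidin and a blank spot. Top 10% retested over 0.03–0.500 mM (8 points, 1.5-fold).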

mature BACE1 ectodomain [2] = target: T1, mature BACE1 ectodomain; test: SPR competition with OM99-2; settings: binding before and after OM99-2 injection, pH 4.5
Procedure, shortened: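 Run at pH 4.5 on immobilized wild-type ectodomain: 10 mM NaOAc, 150 mM NaCl, 0.05% Tween 20, 5% DMSO, 25 °C. Fragments injected before and after an injection of the peptide inhibitor OM99-2; binding responses compared. Concentration series 0.03, 0.06, 0.13, 0.25 and 0.50 mM.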

BACE1 D32N mutant = BACE1 D32N mutant (Homo sapiens, UniProt P56817, D93N); test: SPR binding to BACE1 D32N mutant; settings: BACE1 D32N catalytic-site mutant
Procedure, shortened: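 Catalytic-site D32N ectodomain (residues −16 to 393, C-terminal His- plus StrepII-tag), expressed in and purified from E. coli. Amine-coupled to a CM7 chip and run under conditions similar to wild type: 25 °C, 30 s injections at 30 µL/min, DMSO solvent correction. Concentration series 0.03, 0.06, 0.13, 0.25 and 0.50 mM.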

mature BACE1 ectodomain [3] = target: T1, mature BACE1 ectodomain; test: WaterLOGSY ligand-observed NMR binding; settings: 30-fold excess of ligand, performed once
Procedure, shortened: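 Ligand-observed NMR on 5 µM mature ectodomain with 0.15 mM ligand (1:30 protein/ligand, ligand from 100 mM DMSO-d6 stock) and D2O added. Recorded at 27 °C on a 600 MHz spectrometer with cryoprobe. Both 1D 1H and WaterLOGSY spectra acquired: 32K points, 14 ppm sweep width, 128 scans. Run at physiological pH, then repeated at acidic pH.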

T1 sequence (P56817 46-454 limits assumed): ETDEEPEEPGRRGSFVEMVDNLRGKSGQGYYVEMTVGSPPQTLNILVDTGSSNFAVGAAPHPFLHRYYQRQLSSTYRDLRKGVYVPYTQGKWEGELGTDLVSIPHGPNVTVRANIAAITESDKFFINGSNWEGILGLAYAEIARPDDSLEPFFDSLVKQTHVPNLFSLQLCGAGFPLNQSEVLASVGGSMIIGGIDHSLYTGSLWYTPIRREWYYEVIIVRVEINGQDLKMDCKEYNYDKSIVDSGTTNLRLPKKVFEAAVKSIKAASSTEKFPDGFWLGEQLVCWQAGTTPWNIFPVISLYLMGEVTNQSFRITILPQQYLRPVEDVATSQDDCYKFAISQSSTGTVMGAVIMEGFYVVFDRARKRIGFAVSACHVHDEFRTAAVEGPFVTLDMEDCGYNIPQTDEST
Sequence of BACE1 D32N mutant (P56817 46-454 D93N): as the sequence (P56817 46-454 limits assumed) above, with D48N counted along it

## CC1(c2ccccc2)COCC(N)=N1 (centres unmarked) [Compound 14, 5-Methyl-5-phenyl-2,6-dihydro-1,4-oxazin-3-amine]
Mature BACE1 ectodomain [1]; pH not stated
  SPR binding to WT BACE1 (mature BACE1 ectodomain): bound strongly
Mature BACE1 ectodomain [2]
  SPR OM99-2 competition: drastically reduced
BACE1 D32N mutant
  SPR D32N binding: lost binding
Mature BACE1 ectodomain [3]; pH 4.5
  WaterLOGSY signal at pH 4.5: strong positive

## Brc1cc2c(N3CCNCC3)nccn2c1 [Compound 10, 7-Bromo-1-piperazin-1-yl-pyrrolo[1,2-a]pyrazine]
Mature BACE1 ectodomain [1]; WT BACE1, pH 4.5
  SPR binding at pH 4.5: nonspecific binding
Mature BACE1 ectodomain [2]
  SPR OM99-2 competition: bound
BACE1 D32N mutant
  SPR D32N binding: bound
Mature BACE1 ectodomain [3]
  WaterLOGSY signal at pH 7.5: clear positive

## CN(C)c1nc(N2CCCC2)nc2ccccc12 [Compound 12, N,N-Dimethyl-2-pyrrolidin-1-yl-quinazolin-4-amine]
Mature BACE1 ectodomain [2]
  SPR OM99-2 competition: reduced binding
BACE1 D32N mutant
  SPR D32N binding: bound
Mature BACE1 ectodomain [3]
  WaterLOGSY signal at pH 7.5: clear positive
